Screening data as filed in PubChem BioAssay.
Sampled rows, rich in hits. Any-hit rate of the full collection: about 4%.
Exocytosis inh: blocks lytic granule exocytosis. TALL-104 LAMP-1 surface exposure, flow cytometry; cells stimulated with thapsigargin and PMA. inhibition, % at 10 µM. 360,000 compounds, 0.66% hits;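 active = inhibition above about 55%, limit read from the data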
Mdm2-MdmX inh: inhibitors of human Mdm2/MdmX interaction. O15151+Q00987. SaOS-2 split-luciferase Mdm2/MdmX complementation, luminescence. inhibition, % at 8 µM. 330,000 compounds, 3% hits;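 active = inhibition of at least 50% at 8 µM in the primary screen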
UPR XBP1 act: adaptive UPR (XBP1) activation | CHO-XBP1 luciferase reporter, IRE1-XBP1 UPR activation, luminescence; percent of tunicamycin response, DMSO as zero | activation, % at 20 µM | 330,000 compounds, 0.33% hits;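 active = versus positive control, 20 µM dose yields 30% or more activation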;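 note: 100% = tunicamycin at 10 µg/mL and 0% = DMSO only wells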
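Material: CHO cell line with stable XBP1 luciferase reporter; buffer or medium: F12 medium containing 10% fetal bovine serum; compound: single point, 20 µM final compound, 1% DMSO; incubation: 6 h treatment, 37 °C; measured by: glow luminescence from Steady-Glo reagent; evaluation: activation, % of tunicamycin; control set: tunicamycin high, DMSO low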
ABHD5 PLIN5 PPI: blocks binding of human ABHD5 to perilipin-5 | Split G. princeps luciferase complementation, luminescence, 4 h | inhibition, % at 4 µM | 360,000 compounds, 0.78% hits;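 active = inhibition above the mean inhibition across every tested compound plus 3 SD, cut at about 22% in these data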;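 note: 0% = DMSO only wells and the 100% control is not disclosed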
CHOP UPR activ: apoptotic UPR (CHOP) activation; CHO-CHOP luciferase reporter, luminescence; percent of tunicamycin response over DMSO baseline; activation, % at 10 µM; 330,000 compounds, 0.34% hits; AID 449763;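 active = at 10 µM dose, activation of 40% or more, normalized to positive control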;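 note: 100% = tunicamycin at 10 µg/mL and 0% = DMSO alone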
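Dosing – one dose, 10 µM in 0.5% DMSO · System – CHO-CHOP cells, stable luciferase reporter of PERK-eIF2a-CHOP signalling · Input – 500 cells/well · Control set – tunicamycin 10 µg/mL final as positive, DMSO-only wells as negative · Timing – 6 h compound treatment, 37 °C · Measure – % activation vs tunicamycin · Technique – luminescence read with Steady-Glo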
Active calls of the source: *; x = no result given.

SMILES	Exocytosis inh	Mdm2-MdmX inh	UPR XBP1 act	ABHD5 PLIN5 PPI	CHOP UPR activ
O=C1C2C(C(=O)N1/N=C/c1ccc(N3CCCCC3)o1)C1C=CC2C12CC2 (centres undefined)	68*	15	2	14	1
COc1ccc(/C=C/C(=O)c2cccc(-n3cnnn3)c2)cc1O	-7	27	3	11	12
CN1CCN(c2ccc(Cl)cc2NC(=O)/C=C/c2cccc(F)c2)CC1	10	26	-4	22*	0
CC(=O)c1c(C(C)=O)c(C)n(NC(=O)c2cccnc2)c1C	6	-10	0	-1	2
CCOc1cc(NC(=S)NCC2CCCO2)c(OCC)cc1NC(=O)C1CC1 (centres undefined)	4	-4	0	5	2
COc1cc(CNc2ccc(N3CCCC3)cc2)cc(Cl)c1OC	1	41	-3	-4	2
CCOc1cc2c(c3c1C(c1ccccc1)N(S(=O)(=O)c1ccc(C)cc1)C3)C(=O)C=CC2=O (centres undefined)	74*	x	x	-16	x
O=C(CS)Nc1ccc2ccccc2c1	67*	x	x	-11	x
C#CCOCCOCCOCCNc1nc(N2CCN(C(=O)[C@H](CCCCN)n3cc([C@@H](N)CC(C)C)nn3)CC2)nc(N2CCN(C(=O)[C@H](Cc3cc4ccccc4[nH]3)n3cc([C@@H](N)Cc4ccc(O)cc4)nn3)CC2)n1	30	3	0	25*	-2
C#CCOCCOCCOCCNc1nc(N2CCN(C(=O)CCCCCCCCCCNC(=O)Cn3cc(CCCCCN)nn3)CC2)nc(N2CCN(C(=O)CCCCCCCCCCNC(=O)[C@@H]([C@H](C)O)n3cc(C)nn3)CC2)n1	-24	47	4	34*	2
COc1ccccc1N(Cc1ccccc1)S(=O)(=O)c1cccc(C(=O)Nc2ncccc2C)c1	-4	16	-3	-2	-2
COc1ccccc1NS(=O)(=O)c1ccc(-c2cc(C)no2)s1	8	49	-3	0	-1
Cc1cccc(C)c1-n1nnnc1C1(C)CCC(=O)N1CCCn1ccnc1 (centres undefined)	2	x	x	-1	x
CC(=O)Nc1ccc(S(=O)(=O)NC(C(=O)O)C(C)C)cc1 (centres undefined)	2	17	-1	-6	-1
CC(=NNc1nc2ccccc2o1)c1cc2ccccc2cn1	101*	x	x	4	x
O=C(CC(Nc1ccccc1)C(=O)O)c1ccccc1 (centres undefined)	-1	-83	-1	23*	5
O=C(Nc1ccc(Cl)cc1)Nc1nnc(-c2ccncc2)s1	11	x	x	1	x
CNc1sc(C(=O)c2cccs2)c(N)c1-c1nc2ccccc2s1	65*	-27	1	0	7
C#CCOCCOCCOCCNc1nc(N2CCN(C(=O)C([C@@H](C)CC)n3cc(C(N)Cc4ccc(O)cc4)nn3)CC2)nc(N2CCN(C(=O)[C@H](CCC(=O)O)n3cc(C(N)Cc4ccc(O)cc4)nn3)CC2)n1 (some centres undefined)	64*	8	-2	3	-1
N#CCc1c(C#N)c(N)nc(N2CCOCC2)c1C#N	-14	-2	-2	22*	-1
CC(=O)c1c(C)[nH]c(C(=O)OCC(=O)c2ccc(Br)cc2)c1C	-1	x	x	-7	x
Cn1c(CNc2ccc(Cl)cc2)nc2ccccc21	-5	-29	7	-3	3
COCc1c(C(=O)NC2CCCCCC2)oc2ccccc12	-2	9	-1	-2	5
O=c1c2cc(F)ccc2sn1-c1ccc(F)cc1	-5	15	-4	33*	8
Cc1ccc(SCc2c(C(=O)N/N=C/c3ccc4c(c3)OCO4)nnn2-c2nonc2N)cc1	79*	34	2	-6	-1
SMILES	Exocytosis inh	Mdm2-MdmX inh	UPR XBP1 act	ABHD5 PLIN5 PPI	CHOP UPR activ
COc1ccc(NC(=O)c2cc(-c3ccc(C)o3)nc3ccccc23)cc1OC	64*	1	2	34*	6
N#C/C(=C/c1ccc(N2CCCCC2)o1)C(=O)Nc1ccc(Cl)cc1	9	-97	2	9	5
COc1cc(CNc2ccc(O)cc2)cc(Br)c1OCc1ccccc1	1	1	-1	-30	1
CCCCn1cc(SCC(=O)O)c2ccccc21	4	3	-2	-3	-1
CC(=NNC(=O)c1ccccc1N)c1ccccc1O	4	x	x	3	x
CCCC(=O)N1CCN(c2ccc(NC(=O)c3ccc([N+](=O)[O-])o3)cc2Cl)CC1	1	x	x	0	x
COc1ccc(CC(=O)OCC(=O)Nc2ccc(Cl)cc2C)cc1	-21	-17	-3	-1	0
COc1ccc(C(=O)C(CCC(CNC(C)(C)C)C(=O)c2ccc(OC)cc2)CNC(C)(C)C)cc1 (centres undefined)	45	x	x	41*	x
C/C(CCc1oc2ccccc2c1-c1ccc(C)o1)=N/O	74*	2	-3	-4	-1
CCOc1cc(/C=C(\C#N)C(=O)Nc2cccc(C(=O)O)c2)ccc1OCc1ccccc1Cl	81*	-48	3	-2	2
O=C(CSc1nc(-c2ccc(Cl)cc2)cs1)Nc1cccc([N+](=O)[O-])c1	65*	15	3	2	-2
O=C(O)c1ccc(NC2=C/C(=N/S(=O)(=O)c3ccccc3)c3ccccc3C2=O)cc1	58*	46	-2	-19	6
O=C(Nc1ccccc1)c1csc(-c2ccccc2)n1	-4	-24	-2	0	2
COc1ccc(N2C(=O)CC(Sc3n[nH]c(-c4cccc(C)c4)n3)C2=O)cc1 (centres undefined)	95*	17	0	2	2
COc1ccc(/C(O)=C2\C(=O)C(=O)N(CCN(C)C)C2c2cccc(OC)c2OC)cc1 (centres undefined)	1	11	-1	4	1
C=CCOC(=O)C1=C[C@H](C(C)(C)C)[C@@H](CCCO)[C@H](OCC)O1	69*	-25	0	-2	-1
CC1CCN(c2nc(-c3ccco3)c3c(c2C#N)CC(C)(C)OC3)CC1	7	6	0	23*	3
Cc1cc(C)cc(NC(=S)NCc2ccc(S(N)(=O)=O)cc2)c1	1	9	-3	-4	1
C/C=C(\C)C(=O)OC1[C@H](OC(C)=O)C2(CO)C(CC1(C)C)C1=CCC3C4(C)CCC(O[C@@H]5O[C@H](C(=O)O)[C@@H](O[C@@H]6O[C@H](CO)[C@@H](O)[C@H](O)[C@H]6O)[C@H](O)[C@H]5O[C@H]5O[C@H](CO)[C@@H](O)[C@H](O)[C@H]5O)[C@](C)(CO)C4CCC3(C)[C@]1(C)C[C@H]2O (some centres undefined)	71*	x	x	6	x
CCN(CC)c1ccc(-c2nnc(SCC(=O)Nc3ccccc3C#N)n2-c2ccccc2)cc1	88*	35	-3	-1	1
CCc1cccc2sc(N(CCCN3CCOCC3)C(=O)CS(=O)(=O)c3ccccc3)nc12	-2	18	-1	6	1
O=Nc1c(-c2cccc([N+](=O)[O-])c2)nc2ncccn12	74*	43	9	-6	131*
CCN(CC)CC(O)Cn1c2ccccc2c2ccccc21 (centres undefined)	0	-31	-1	11	0
Cc1ccc(C(C)C)c(OCC(=O)Nc2ccc(Cl)cn2)c1	1	7	-2	-5	-2
